# Where a chain is given by its changes, count along the chain named.
# What was measured:
# Settings in all cases: stereoisomer not certain
# OR2M4 (Homo sapiens) = target: T1, OR2M4 (Homo sapiens) (UniProt Q96R27)
# T1 sequence (whole entry): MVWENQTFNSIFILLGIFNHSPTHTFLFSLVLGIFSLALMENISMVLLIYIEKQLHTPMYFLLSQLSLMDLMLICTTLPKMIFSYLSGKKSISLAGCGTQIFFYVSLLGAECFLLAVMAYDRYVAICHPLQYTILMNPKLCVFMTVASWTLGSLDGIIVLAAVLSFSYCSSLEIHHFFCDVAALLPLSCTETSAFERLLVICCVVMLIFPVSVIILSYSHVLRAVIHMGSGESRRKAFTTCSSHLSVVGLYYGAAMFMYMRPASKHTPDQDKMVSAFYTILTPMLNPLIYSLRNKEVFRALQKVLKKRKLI
# Procedure, shortened: (§1)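 Assay methods differ from source to source, frequently being transient luciferase assays in mammalian cell lines. For each receptor–molecule pair, the label responsive (active) applies when the original authors judged the measured signal statistically different from baseline, and non-responsive (inactive) applies otherwise.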
# OR2M5 (Homo sapiens) = target: T2, OR2M5 (Homo sapiens) (UniProt A3KFT3)
# T2 sequence (whole entry): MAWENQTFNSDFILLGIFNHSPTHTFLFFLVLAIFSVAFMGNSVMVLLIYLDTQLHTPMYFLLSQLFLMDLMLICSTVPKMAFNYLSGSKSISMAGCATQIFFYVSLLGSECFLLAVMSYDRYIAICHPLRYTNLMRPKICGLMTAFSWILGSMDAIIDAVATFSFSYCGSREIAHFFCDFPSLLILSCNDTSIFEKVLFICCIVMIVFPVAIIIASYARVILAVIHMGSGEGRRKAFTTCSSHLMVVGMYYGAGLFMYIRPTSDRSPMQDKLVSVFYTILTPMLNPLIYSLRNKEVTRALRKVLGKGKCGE
# Procedure, shortened: as §1
# OR2M5 D11G = system: T3, OR2M5 D11G
# T3 sequence (whole entry): T2 sequence (whole entry) with D11G
# Procedure, shortened: as §1
# OR2M3 M302T = system: OR2M3 M302T
# OR2M3 M302T, sequence (as listed by the source, stated change not applied): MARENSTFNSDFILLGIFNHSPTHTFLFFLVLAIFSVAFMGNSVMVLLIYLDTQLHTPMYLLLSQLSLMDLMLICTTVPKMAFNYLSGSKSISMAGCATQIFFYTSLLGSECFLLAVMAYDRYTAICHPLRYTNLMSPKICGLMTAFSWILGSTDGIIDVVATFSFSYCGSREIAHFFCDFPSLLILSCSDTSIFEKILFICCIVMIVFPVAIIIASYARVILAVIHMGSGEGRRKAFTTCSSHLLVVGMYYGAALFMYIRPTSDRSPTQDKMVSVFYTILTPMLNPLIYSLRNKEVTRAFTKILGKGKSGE
# Procedure, shortened: as §1
# OR2M3 R266H = system: OR2M3 R266H
# OR2M3 R266H, sequence (as listed by the source, stated change not applied): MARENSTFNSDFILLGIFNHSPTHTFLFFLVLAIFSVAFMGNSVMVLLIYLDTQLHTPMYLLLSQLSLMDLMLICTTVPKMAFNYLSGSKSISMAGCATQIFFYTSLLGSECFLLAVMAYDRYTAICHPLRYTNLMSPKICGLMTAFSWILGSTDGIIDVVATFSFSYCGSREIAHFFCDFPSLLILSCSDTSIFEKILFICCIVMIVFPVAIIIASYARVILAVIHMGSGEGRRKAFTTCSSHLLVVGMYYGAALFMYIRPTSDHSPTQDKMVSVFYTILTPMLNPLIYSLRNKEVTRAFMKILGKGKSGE
# Procedure, shortened: as §1
# OR2M3 R293S = system: OR2M3 R293S
# OR2M3 R293S, sequence (as listed by the source, stated change not applied): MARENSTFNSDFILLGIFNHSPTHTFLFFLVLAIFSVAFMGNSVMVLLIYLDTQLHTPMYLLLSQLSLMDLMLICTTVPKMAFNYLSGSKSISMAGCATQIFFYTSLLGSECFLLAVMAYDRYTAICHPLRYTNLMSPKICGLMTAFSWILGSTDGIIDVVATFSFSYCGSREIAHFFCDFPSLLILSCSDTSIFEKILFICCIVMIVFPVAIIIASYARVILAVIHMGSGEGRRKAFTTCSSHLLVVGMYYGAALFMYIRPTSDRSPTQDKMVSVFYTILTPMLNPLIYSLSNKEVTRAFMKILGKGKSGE
# Procedure, shortened: as §1
# OR2M3 V78I = system: OR2M3 V78I
# OR2M3 V78I, sequence (as listed by the source, stated change not applied): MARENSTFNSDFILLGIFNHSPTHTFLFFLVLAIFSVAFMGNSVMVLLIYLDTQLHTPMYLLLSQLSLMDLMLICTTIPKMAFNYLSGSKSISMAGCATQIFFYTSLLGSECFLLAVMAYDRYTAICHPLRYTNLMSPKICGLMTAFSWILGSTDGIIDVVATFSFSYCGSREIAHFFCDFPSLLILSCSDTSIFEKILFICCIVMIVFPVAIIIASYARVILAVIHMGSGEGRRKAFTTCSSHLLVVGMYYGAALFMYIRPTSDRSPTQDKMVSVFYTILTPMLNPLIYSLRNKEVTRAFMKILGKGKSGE
# Procedure, shortened: as §1
# OR2M3 Y259H = system: OR2M3 Y259H
# OR2M3 Y259H, sequence (as listed by the source, stated change not applied): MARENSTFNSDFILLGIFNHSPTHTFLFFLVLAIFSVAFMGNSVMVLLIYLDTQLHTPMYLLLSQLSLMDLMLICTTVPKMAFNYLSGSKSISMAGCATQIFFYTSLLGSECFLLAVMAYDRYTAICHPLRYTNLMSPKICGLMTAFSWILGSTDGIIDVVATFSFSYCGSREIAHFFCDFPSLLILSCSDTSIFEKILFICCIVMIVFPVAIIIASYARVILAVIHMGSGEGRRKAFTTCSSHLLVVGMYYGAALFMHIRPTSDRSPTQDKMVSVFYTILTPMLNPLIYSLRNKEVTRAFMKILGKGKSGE
# Procedure, shortened: as §1
# OR2M5 A156G = system: OR2M5 A156G
# OR2M5 A156G, sequence (as listed by the source, stated change not applied): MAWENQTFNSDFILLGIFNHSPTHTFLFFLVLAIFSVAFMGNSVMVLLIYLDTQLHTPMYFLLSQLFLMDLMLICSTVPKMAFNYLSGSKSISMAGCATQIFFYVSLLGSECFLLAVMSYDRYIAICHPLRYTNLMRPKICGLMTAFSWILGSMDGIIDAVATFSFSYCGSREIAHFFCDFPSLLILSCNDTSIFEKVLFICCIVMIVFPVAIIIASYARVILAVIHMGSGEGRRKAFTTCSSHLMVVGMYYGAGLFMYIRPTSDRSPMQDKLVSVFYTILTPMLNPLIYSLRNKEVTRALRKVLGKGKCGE
# Procedure, shortened: as §1
# OR2M5 A160V = system: OR2M5 A160V
# OR2M5 A160V, sequence (as listed by the source, stated change not applied): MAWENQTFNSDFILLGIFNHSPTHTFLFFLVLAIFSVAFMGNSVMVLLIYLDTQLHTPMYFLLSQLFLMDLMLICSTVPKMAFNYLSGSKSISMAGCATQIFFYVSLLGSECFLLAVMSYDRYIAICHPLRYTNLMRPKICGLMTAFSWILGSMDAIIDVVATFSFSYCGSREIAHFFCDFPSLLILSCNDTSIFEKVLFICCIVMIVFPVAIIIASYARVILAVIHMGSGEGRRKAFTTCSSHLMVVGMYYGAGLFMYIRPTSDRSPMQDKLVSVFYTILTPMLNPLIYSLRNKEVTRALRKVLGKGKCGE
# Procedure, shortened: as §1
smiles,measurement,setting,value
Cc1occc(=O)c1OC(=O)C(C)C,odorant receptor agonist call,OR2M4 (Homo sapiens),inactive
OCc1ccccc1,odorant receptor agonist call,OR2M4 (Homo sapiens),inactive
CCCCCC1C(=O)CCC1CC(=O)OC (stereo not drawn),odorant receptor agonist call,OR2M4 (Homo sapiens),inactive
CCCC(S)CCOC(C)=O (stereo not drawn),odorant receptor agonist call,OR2M4 (Homo sapiens),inactive
same,odorant receptor agonist call,OR2M5 (Homo sapiens),inactive
same,odorant receptor agonist call,OR2M5 D11G,inactive
CCCCCC(=O)C(C)C(C)=O (stereo not drawn),odorant receptor agonist call,OR2M4 (Homo sapiens),inactive
same,odorant receptor agonist call,OR2M5 (Homo sapiens),inactive
CC1=C(O)C(=O)C(C)O1 (stereo not drawn),odorant receptor agonist call,OR2M4 (Homo sapiens),inactive
same,odorant receptor agonist call,OR2M5 (Homo sapiens),inactive
same,odorant receptor agonist call,OR2M5 D11G,inactive
CC1=C(O)C(=O)OC1C (stereo not drawn),odorant receptor agonist call,OR2M4 (Homo sapiens),inactive
same,odorant receptor agonist call,OR2M5 (Homo sapiens),inactive
same,odorant receptor agonist call,OR2M5 D11G,inactive
CCCC(C)C(=O)OCC (stereo not drawn),odorant receptor agonist call,OR2M4 (Homo sapiens),inactive
CC1=NC(C)C(C)S1 (stereo not drawn),odorant receptor agonist call,OR2M4 (Homo sapiens),inactive
same,odorant receptor agonist call,OR2M5 (Homo sapiens),inactive
same,odorant receptor agonist call,OR2M5 D11G,inactive
COc1ccc(C)cc1,odorant receptor agonist call,OR2M4 (Homo sapiens),active
CCCCC1CCC(=O)O1 (stereo not drawn),odorant receptor agonist call,OR2M4 (Homo sapiens),inactive
CCC1OC(C)=C(O)C1=O (stereo not drawn),odorant receptor agonist call,OR2M4 (Homo sapiens),inactive
same,odorant receptor agonist call,OR2M5 (Homo sapiens),inactive
same,odorant receptor agonist call,OR2M5 D11G,inactive
CCC1OC(=O)C(O)=C1C (stereo not drawn),odorant receptor agonist call,OR2M4 (Homo sapiens),inactive
same,odorant receptor agonist call,OR2M5 (Homo sapiens),inactive
same,odorant receptor agonist call,OR2M5 D11G,inactive
CCCCCCCCC(OC(C)=O)OC(C)=O,odorant receptor agonist call,OR2M4 (Homo sapiens),inactive
CCc1ccc(CC(C)(C)C=O)cc1,odorant receptor agonist call,OR2M4 (Homo sapiens),inactive
CC(C)CCCC(C)(C)O,odorant receptor agonist call,OR2M4 (Homo sapiens),inactive
CC(C)=CCCC(C)CC=O (stereo not drawn),odorant receptor agonist call,OR2M4 (Homo sapiens),inactive
C=CCOC(=O)COCCC(C)C,odorant receptor agonist call,OR2M4 (Homo sapiens),inactive
CC(=O)C=CC1=C(C)CCCC1(C)C,odorant receptor agonist call,OR2M4 (Homo sapiens),inactive
CC(=O)OCc1ccccc1,odorant receptor agonist call,OR2M4 (Homo sapiens),inactive
CCC(S)C(C)CO (stereo not drawn),odorant receptor agonist call,OR2M3 M302T,active
same,odorant receptor agonist call,OR2M3 R266H,active
same,odorant receptor agonist call,OR2M3 R293S,active
same,odorant receptor agonist call,OR2M3 V78I,active
same,odorant receptor agonist call,OR2M3 Y259H,inactive
same,odorant receptor agonist call,OR2M4 (Homo sapiens),inactive
same,odorant receptor agonist call,OR2M5 (Homo sapiens),inactive
same,odorant receptor agonist call,OR2M5 A156G,inactive
same,odorant receptor agonist call,OR2M5 A160V,inactive
CC1CC(C)(c2ccccc2)CO1 (stereo not drawn),odorant receptor agonist call,OR2M4 (Homo sapiens),inactive
Cc1cnc(C)c(C)n1,odorant receptor agonist call,OR2M4 (Homo sapiens),inactive
same,odorant receptor agonist call,OR2M5 (Homo sapiens),inactive
same,odorant receptor agonist call,OR2M5 D11G,inactive
Cc1ccc(C(C)C)cc1O,odorant receptor agonist call,OR2M4 (Homo sapiens),inactive
CCCCCC1COCCC1OC(C)=O (stereo not drawn),odorant receptor agonist call,OR2M4 (Homo sapiens),inactive
CC(C)=CCCC(C)=CCO,odorant receptor agonist call,OR2M4 (Homo sapiens),inactive
CCCCCCC=CCCC=O,odorant receptor agonist call,OR2M4 (Homo sapiens),inactive
same,odorant receptor agonist call,OR2M5 (Homo sapiens),inactive
same,odorant receptor agonist call,OR2M5 D11G,inactive
C=CC(C)(CCC=C(C)C)OC(C)=O (stereo not drawn),odorant receptor agonist call,OR2M4 (Homo sapiens),inactive
CC(=O)c1c(C)c([N+](=O)[O-])c(C(C)(C)C)c([N+](=O)[O-])c1C,odorant receptor agonist call,OR2M5 (Homo sapiens),inactive
CC1=CCC2CC1C2(C)C (stereo not drawn),odorant receptor agonist call,OR2M4 (Homo sapiens),inactive
CC(CO)CS (stereo not drawn),odorant receptor agonist call,OR2M4 (Homo sapiens),inactive
same,odorant receptor agonist call,OR2M5 (Homo sapiens),inactive
CC1CCCCCCCCCCCCC(=O)C1 (stereo not drawn),odorant receptor agonist call,OR2M5 (Homo sapiens),inactive
CCCCCC(S)C(C)CO (stereo not drawn),odorant receptor agonist call,OR2M4 (Homo sapiens),inactive
same,odorant receptor agonist call,OR2M5 (Homo sapiens),inactive
CCCCC(S)C(C)CO (stereo not drawn),odorant receptor agonist call,OR2M4 (Homo sapiens),inactive
same,odorant receptor agonist call,OR2M5 (Homo sapiens),inactive
CCC(=O)C=CC1C(C)=CCCC1(C)C (stereo not drawn),odorant receptor agonist call,OR2M4 (Homo sapiens),inactive
CCC=C(C)C(O)CCCCC (stereo not drawn),odorant receptor agonist call,OR2M4 (Homo sapiens),inactive
CC=CC(=O)C1C(C)=CCCC1(C)C (stereo not drawn),odorant receptor agonist call,OR2M4 (Homo sapiens),active
CC(CC=O)c1ccc(C(C)(C)C)cc1 (stereo not drawn),odorant receptor agonist call,OR2M4 (Homo sapiens),inactive
CC(C)(C)C1CCCCC1OCCCCO (stereo not drawn),odorant receptor agonist call,OR2M4 (Homo sapiens),inactive
COC1CC2CC1C1CC(C=O)CC21 (stereo not drawn),odorant receptor agonist call,OR2M4 (Homo sapiens),inactive
